Experimental data: paper PMC10286757 (Chemmedchem, 2022)

Legend:
[1] = HeLa cell cytotoxicity assay; assay type: cell-based; conditions: human, HeLa cells
Summary of the method: (§1)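 HeLa cells were seeded at 2×10^4 per well in DMEM with 10 % FBS, 2 mM L-glutamine and antibiotics, then held overnight at 37 °C in 5 % CO2. Test compound was added to a final 20 μM for 48 h. Resazurin was then added to a final 50 μM for 4 h, and resorufin fluorescence was read at Ex560/Em590. Cell-free background was subtracted and results expressed as % viability against untreated wells.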

[2] = tested on: Plasmodium falciparum strain 3D7; experiment: parasite lactate dehydrogenase; assay type: cell-based; conditions: for viability at 20 µM / IC50: Plasmodium falciparum, 3D7, 48 h; for viability at 20 µM: read-out: Pf 3D7 % cell viability at 20 μM; for antiplasmodial activity in vitro (in words): Pf 3D7, pLDH assay, low micromolar range; for IC50: read-out: Pf 3D7 IC50
PfCDPK4 = target: T1, PfCDPK4 (Plasmodium falciparum, UniProt Q8IBS5); experiment: Kinase Glo luciferase enzyme activity assay, recombinant PfCDPK4; assay type: biochemical
T1 sequence (Q8IBS5 1-528): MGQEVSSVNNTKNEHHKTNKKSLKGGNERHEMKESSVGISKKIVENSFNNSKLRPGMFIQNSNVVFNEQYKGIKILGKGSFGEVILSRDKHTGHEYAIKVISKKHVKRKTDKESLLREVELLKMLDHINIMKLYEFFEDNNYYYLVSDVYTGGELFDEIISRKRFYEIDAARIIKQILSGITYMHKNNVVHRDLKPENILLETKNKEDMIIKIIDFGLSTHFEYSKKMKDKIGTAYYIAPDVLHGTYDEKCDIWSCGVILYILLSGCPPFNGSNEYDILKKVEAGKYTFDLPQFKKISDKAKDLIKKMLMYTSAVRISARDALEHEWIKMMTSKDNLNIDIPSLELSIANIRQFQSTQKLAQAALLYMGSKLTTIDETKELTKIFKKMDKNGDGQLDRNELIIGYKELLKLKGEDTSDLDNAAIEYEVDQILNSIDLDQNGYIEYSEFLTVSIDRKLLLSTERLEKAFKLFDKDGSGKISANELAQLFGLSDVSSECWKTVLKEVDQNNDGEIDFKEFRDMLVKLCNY
Summary of the method: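 Recombinant PfCDPK4 was expressed in Rosetta E. coli at 20 °C by auto-induction, then purified by IMAC and size exclusion. The enzyme was used at 180 nM with 40 μM Syntide-2 and serial inhibitor dilutions in 20 mM HEPES pH 7.5, 0.1 % BSA, 10 mM MgCl2, ±1 mM CaCl2, 1 mM EGTA. Reactions were started with 10 μM ATP and run 90 min at 30 °C. Remaining ATP was read by Kinase-Glo luminescence, with positive and DMSO controls on each plate.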

HeLa cells = experiment: HeLa cell cytotoxicity assay; assay type: cell-based; conditions: single concentration 20 μM
Summary of the method: as §1

| IC50 (PfCDPK4) [nM] | IC50 [2] [nM] | Compound | viability at 48 h, 20 µM [1] [%] | viability at 20 µM [2] [%] | antiplasmodial activity in vitro (in words) [2] | cytotoxicity in vitro in HeLa cell assay (in words) (HeLa cells) |
| --- | --- | --- | --- | --- | --- | --- |
| > 2000 | – | COc1ccccc1-c1cn(CC2CC2)c2ncnc(N)c12 [2 d, 7‐(Cyclopropylmethyl)‐5‐(2‐methoxyphenyl)‐7H‐pyrrolo[2,3‐d]pyrimidin‐4‐amine] | 63.8 ± 1.5 | 107 ± 6 | – | – |
| 530 ± 185 | 14200 ± 1700 | CCOc1ccc2cc(-c3cn(CC4CCN(C(C)=O)CC4)c4ncnc(N)c34)ccc2c1 [2 g, 1‐{4‐[(4‐Amino‐5‐(2‐ethoxynaphthalen‐6‐yl)‐7H‐pyrrolo[2,3‐d]pyrimidin‐7‐yl)methyl]piperidin‐1‐yl}ethanone] | 92.8 ± 5.7 | 9.3 ± 1.6 | moderate antiplasmodial activity | – |
| > 2000 | – | COc1ccccc1-c1cn(CC2CCN(C(C)=O)CC2)c2ncnc(N)c12 [2 i, 1‐{4‐[(4‐Amino‐5‐(2‐methoxyphenyl)‐7H‐pyrrolo[2,3‐d]pyrimidin‐7‐yl)methyl]piperidin‐1‐yl}ethanone] | 93.3 ± 3.2 | 121 ± 8.6 | – | – |
| > 2000 | – | COc1ccc(-c2cn(CCC3CCN(C(=O)OC(C)(C)C)CC3)c3ncnc(N)c23)cc1OC [2 l, tert ‐Butyl 4‐{2‐[4‐amino‐5‐(3,4‐dimethoxyphenyl)‐7H‐pyrrolo[2,3‐d]pyrimidin‐7‐yl]ethyl}piperidine‐1‐carboxylate] | 82.4 ± 1.4 | 66.8 ± 3.9 | – | – |
| – | 8200 ± 3100 | CCOc1ccc2cc(-c3cn(CCN4CCOCC4)c4ncnc(N)c34)ccc2c1 [2 m, 5‐(2‐Ethoxynaphthalen‐6‐yl)‐7‐(2‐morpholinoethyl)‐7H‐pyrrolo[2,3‐d]pyrimidin‐4‐amine] | 47 ± 7 | 12 ± 2.6 | moderate antiplasmodial activity | moderate cytotoxicity |
| > 2000 | – | COc1ccc(-c2cn(CCN3CCOCC3)c3ncnc(N)c23)cc1OC [2 o, 5‐(3,4‐Dimethoxyphenyl)‐7‐(2‐morpholinoethyl)‐7H‐pyrrolo[2,3‐d]pyrimidin‐4‐amine] | 88 ± 11.8 | 57 ± 6.6 | – | – |
| – | 15 | CCN(CC)CCCC(C)Nc1ccnc2cc(Cl)ccc12 (stereo not shown) [Chloroquine, reference compound] | – | – | – | – |

The next lines start with the compound.

| Compound | IC50 (PfCDPK4) [nM] | IC50 [2] [nM] | viability at 48 h, 20 µM [1] [%] | viability at 20 µM [2] [%] | antiplasmodial activity in vitro (in words) [2] | cytotoxicity in vitro in HeLa cell assay (in words) (HeLa cells) |
| --- | --- | --- | --- | --- | --- | --- |
| COc1ccc2cc(-c3cn(CC4CC4)c4ncnc(N)c34)ccc2c1 [2 a, 7‐(Cyclopropylmethyl)‐5‐(2‐methoxynaphthalen‐6‐yl)‐7H‐pyrrolo[2,3‐d]pyrimidin‐4‐amine] | – | – | 93.6 ± 7.1 | 103 ± 8 | – | – |
| CCOc1ccc2cc(-c3cn(CC4CC4)c4ncnc(N)c34)ccc2c1 [2 b, 7‐(Cyclopropylmethyl)‐5‐(2‐ethoxynaphthalen‐6‐yl)‐7H‐pyrrolo[2,3‐d]pyrimidin‐4‐amine] | 369 ± 138 | 18700 ± 800 | 79.8 ± 3.3 | 24.1 ± 3.8 | moderate antiplasmodial activity | – |
| CCOCCOc1ccc2cc(-c3cn(CC4CC4)c4ncnc(N)c34)ccc2c1 [2 c, 5‐[2‐(2‐Ethoxyethoxy)naphthalen‐6‐yl]‐7‐(cyclopropylmethyl)‐7H‐pyrrolo[2,3‐d]pyrimidin‐4‐amine] | – | – | 73 ± 4.1 | 93.1 ± 1.4 | – | – |
| COc1ccc(-c2cn(CC3CC3)c3ncnc(N)c23)cc1OC [2 e, 7‐(Cyclopropylmethyl)‐5‐(3,4‐dimethoxyphenyl)‐7H‐pyrrolo[2,3‐d]pyrimidin‐4‐amine] | > 2000 | – | 88.8 ± 0.7 | 110 ± 10.9 | – | – |
| COc1ccc2cc(-c3cn(CC4CCN(C(C)=O)CC4)c4ncnc(N)c34)ccc2c1 [2 f, 1‐{4‐[(4‐Amino‐5‐(2‐methoxynaphthalen‐6‐yl)‐7H‐pyrrolo[2,3‐d]pyrimidin‐7‐yl)methyl]piperidin‐1‐yl}ethanone] | 210 ± 68 | – | 92.1 ± 3.1 | 35.3 ± 2.2 | – | – |
| CCOCCOc1ccc2cc(-c3cn(CC4CCN(C(C)=O)CC4)c4ncnc(N)c34)ccc2c1 [2 h, 1‐{4‐{[5‐(2‐(2‐Ethoxyethoxy)naphthalen‐6‐yl)‐4‐amino‐7H‐pyrrolo[2,3‐d]pyrimidin‐7‐yl]methyl}piperidin‐1‐yl}ethanone] | > 2000 | – | 94.4 ± 9.3 | 62.2 ± 9 | – | – |
| COc1ccc(-c2cn(CC3CCN(C(C)=O)CC3)c3ncnc(N)c23)cc1OC [2 j, 1‐{4‐[(4‐Amino‐5‐(3,4‐dimethoxyphenyl)‐7H‐pyrrolo[2,3‐d]pyrimidin‐7‐yl)methyl]piperidin‐1‐yl}ethanone] | > 2000 | 12100 ± 11400 | 79.3 ± 0.8 | 2.8 ± 3.9 | moderate antiplasmodial activity | – |
| COc1ccccc1-c1cn(CCC2CCN(C(=O)OC(C)(C)C)CC2)c2ncnc(N)c12 [2 k, tert ‐Butyl 4‐{2‐[4‐amino‐5‐(2‐methoxyphenyl)‐7H‐pyrrolo[2,3‐d]pyrimidin‐7‐yl]ethyl}piperidine‐1‐carboxylate] | – | – | 78.9 ± 0.1 | 62 ± 2.1 | – | – |
| COc1ccccc1-c1cn(CCN2CCOCC2)c2ncnc(N)c12 [2 n, 5‐(2‐Methoxyphenyl)‐7‐(2‐morpholinoethyl)‐7H‐pyrrolo[2,3‐d]pyrimidin‐4‐amine] | > 2000 | – | 112 ± 2.8 | 95 ± 1 | – | – |
| COc1ccccc1-c1cn(Cc2ccccc2)c2ncnc(N)c12 [2 p, 7‐Benzyl‐5‐(2‐methoxyphenyl)‐7H‐pyrrolo[2,3‐d]pyrimidin‐4‐amine] | – | – | 97 ± 12.5 | 72.4 ± 13.3 | – | – |
| COc1ccc(-c2cn(Cc3ccccc3)c3ncnc(N)c23)cc1OC [2 q, 7‐Benzyl‐5‐(3,4‐dimethoxyphenyl)‐7H‐pyrrolo[2,3‐d]pyrimidin‐4‐amine] | – | – | 95.4 ± 0.5 | 110 ± 4.2 | – | – |
